≈ marks a conversion by molar mass, not a printed value.
Key:
Assay type in all cases: functional
Klebsiella pneumoniae [1] = experiment: Selectivity index, ratio of MIC for against KPC-2 producing Klebsiella pneumoniae isolate 212423 to MIC for against KPC-2 producing Klebsiella pneumoniae isolate 212423 in presence of BPL
Escherichia coli [2] = experiment: Antibacterial activity against extended-spectrum beta-lactamase producing Escherichia coli isolate 208687 after 18 hrs in presence of BPL by CLSI broth microdilution method; conditions: isolate 208687, 18 h
Procedure, shortened: (§1)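 CLSI broth microdilution against clinical isolates (ESBL E. coli, KPC-2 MDR K. pneumoniae, IMP-4 MDR P. aeruginosa; five per species). Iron limitation: Mueller-Hinton broth supplemented with 16 mg/liter 2,2'-bipyridyl to complex iron and induce iron uptake systems. Read-out: MIC.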

Pseudomonas aeruginosa [3] = experiment: Antibacterial activity against IMP-4 producing Pseudomonas aeruginosa isolate 209471 after 18 hrs by CLSI broth microdilution method; conditions: isolate 209471, 18 h
Klebsiella pneumoniae [4] = experiment: Selectivity index, ratio of MIC for against KPC-2 producing Klebsiella pneumoniae isolate 212229 to MIC for against KPC-2 producing Klebsiella pneumoniae isolate 212229 in presence of BPL
Pseudomonas aeruginosa [5] = experiment: Antibacterial activity against IMP-4 producing Pseudomonas aeruginosa isolate 208247 after 18 hrs by CLSI broth microdilution method; conditions: isolate 208247, 18 h
Klebsiella pneumoniae [6] = experiment: Antibacterial activity against KPC-2 producing Klebsiella pneumoniae isolate 212423 after 18 hrs by CLSI broth microdilution method; conditions: isolate 212423, 18 h
Klebsiella pneumoniae [7] = experiment: Antibacterial activity against KPC-2 producing Klebsiella pneumoniae isolate 212423 after 18 hrs in presence of BPL by CLSI broth microdilution method; conditions: isolate 212423, 18 h; procedure, shortened: as §1
Klebsiella pneumoniae [8] = experiment: Antibacterial activity against KPC-2 producing Klebsiella pneumoniae isolate 209632 after 18 hrs in presence of BPL by CLSI broth microdilution method; conditions: isolate 209632, 18 h; procedure, shortened: as §1
Klebsiella pneumoniae [9] = experiment: Selectivity index, ratio of MIC for against KPC-2 producing Klebsiella pneumoniae isolate 212232 to MIC for against KPC-2 producing Klebsiella pneumoniae isolate 212232 in presence of BPL
Klebsiella pneumoniae [10] = experiment: Selectivity index, ratio of MIC for against KPC-2 producing Klebsiella pneumoniae isolate 209632 to MIC for against KPC-2 producing Klebsiella pneumoniae isolate 209632 in presence of BPL
Escherichia coli [11] = experiment: Antibacterial activity against extended-spectrum beta-lactamase producing Escherichia coli isolate 212648 after 18 hrs by CLSI broth microdilution method; conditions: isolate 212648, 18 h
Escherichia coli [12] = experiment: Antibacterial activity against extended-spectrum beta-lactamase producing Escherichia coli isolate 106342 after 18 hrs in presence of BPL by CLSI broth microdilution method; conditions: isolate 106342, 18 h; procedure, shortened: as §1
Klebsiella pneumoniae [13] = experiment: Antibacterial activity against KPC-2 producing Klebsiella pneumoniae isolate 212232 after 18 hrs by CLSI broth microdilution method; conditions: isolate 212232, 18 h
Pseudomonas aeruginosa [14] = experiment: Antibacterial activity against IMP-4 producing Pseudomonas aeruginosa isolate 207272 after 18 hrs by CLSI broth microdilution method; conditions: isolate 207272, 18 h
Pseudomonas aeruginosa [15] = experiment: Antibacterial activity against IMP-4 producing Pseudomonas aeruginosa isolate 208247 after 18 hrs in presence of BPL by CLSI broth microdilution method; conditions: isolate 208247, 18 h; procedure, shortened: as §1
Pseudomonas aeruginosa [16] = experiment: Selectivity index, ratio of MIC for against IMP-4 producing Pseudomonas aeruginosa isolate 207272 to MIC for against IMP-4 producing Pseudomonas aeruginosa isolate 207272 in presence of BPL
Escherichia coli [17] = experiment: Selectivity index, ratio of MIC for against extended-spectrum beta-lactamase producing Escherichia coli isolate 212648 to MIC for extended-spectrum beta-lactamase producing Escherichia coli isolate 212648 in presence of BPL
Pseudomonas aeruginosa [18] = experiment: Antibacterial activity against IMP-4 producing Pseudomonas aeruginosa isolate 207272 after 18 hrs in presence of BPL by CLSI broth microdilution method; conditions: isolate 207272, 18 h; procedure, shortened: as §1
Escherichia coli [19] = experiment: Antibacterial activity against Escherichia coli isolate 210737 after 18 hrs in presence of BPL by CLSI broth microdilution method; conditions: isolate 210737, 18 h; procedure, shortened: as §1
Klebsiella pneumoniae [20] = experiment: Antibacterial activity against KPC-2 producing Klebsiella pneumoniae isolate 209735 after 18 hrs in presence of BPL by CLSI broth microdilution method; conditions: isolate 209735, 18 h; procedure, shortened: as §1
Escherichia coli [21] = experiment: Selectivity index, ratio of MIC for against extended-spectrum beta-lactamase producing Escherichia coli isolate 106342 to MIC for extended-spectrum beta-lactamase producing Escherichia coli isolate 106342 in presence of BPL
Escherichia coli [22] = experiment: Antibacterial activity against extended-spectrum beta-lactamase producing Escherichia coli isolate 106342 after 18 hrs by CLSI broth microdilution method; conditions: isolate 106342, 18 h
Escherichia coli [23] = experiment: Selectivity index, ratio of MIC for against Escherichia coli isolate 210737 to MIC for Escherichia coli isolate 210737 in presence of BPL
Klebsiella pneumoniae [24] = experiment: Antibacterial activity against KPC-2 producing Klebsiella pneumoniae isolate 212232 after 18 hrs in presence of BPL by CLSI broth microdilution method; conditions: isolate 212232, 18 h; procedure, shortened: as §1
Klebsiella pneumoniae [25] = experiment: Antibacterial activity against KPC-2 producing Klebsiella pneumoniae isolate 209735 after 18 hrs by CLSI broth microdilution method; conditions: isolate 209735, 18 h
Pseudomonas aeruginosa [26] = experiment: Antibacterial activity against IMP-4 producing Pseudomonas aeruginosa isolate 209321 after 18 hrs in presence of BPL by CLSI broth microdilution method; conditions: isolate 209321, 18 h; procedure, shortened: as §1
Pseudomonas aeruginosa [27] = experiment: Selectivity index, ratio of MIC for against IMP-4 producing Pseudomonas aeruginosa isolate 209471 to MIC for against IMP-4 producing Pseudomonas aeruginosa isolate 209471 in presence of BPL
Escherichia coli [28] = experiment: Selectivity index, ratio of MIC for against extended-spectrum beta-lactamase producing Escherichia coli isolate 208687 to MIC for extended-spectrum beta-lactamase producing Escherichia coli isolate 208687 in presence of BPL
Klebsiella pneumoniae [29] = experiment: Selectivity index, ratio of MIC for against KPC-2 producing Klebsiella pneumoniae isolate 209735 to MIC for against KPC-2 producing Klebsiella pneumoniae isolate 209735 in presence of BPL
Pseudomonas aeruginosa [30] = experiment: Antibacterial activity against IMP-4 producing Pseudomonas aeruginosa isolate 212886 after 18 hrs in presence of BPL by CLSI broth microdilution method; conditions: isolate 212886, 18 h; procedure, shortened: as §1
Klebsiella pneumoniae [31] = experiment: Antibacterial activity against KPC-2 producing Klebsiella pneumoniae isolate 209632 after 18 hrs by CLSI broth microdilution method; conditions: isolate 209632, 18 h
Pseudomonas aeruginosa [32] = experiment: Selectivity index, ratio of MIC for against IMP-4 producing Pseudomonas aeruginosa isolate 208247 to MIC for against IMP-4 producing Pseudomonas aeruginosa isolate 208247 in presence of BPL
Pseudomonas aeruginosa [33] = experiment: Selectivity index, ratio of MIC for against IMP-4 producing Pseudomonas aeruginosa isolate 209321 to MIC for against IMP-4 producing Pseudomonas aeruginosa isolate 209321 in presence of BPL
Pseudomonas aeruginosa [34] = experiment: Antibacterial activity against IMP-4 producing Pseudomonas aeruginosa isolate 209321 after 18 hrs by CLSI broth microdilution method; conditions: isolate 209321, 18 h
Escherichia coli [35] = experiment: Antibacterial activity against Escherichia coli isolate 210737 after 18 hrs by CLSI broth microdilution method; conditions: isolate 210737, 18 h
Escherichia coli [36] = experiment: Antibacterial activity against extended-spectrum beta-lactamase producing Escherichia coli isolate 212648 after 18 hrs in presence of BPL by CLSI broth microdilution method; conditions: isolate 212648, 18 h; procedure, shortened: as §1
Escherichia coli [37] = experiment: Antibacterial activity against extended-spectrum beta-lactamase producing Escherichia coli isolate 208687 after 18 hrs by CLSI broth microdilution method; conditions: isolate 208687, 18 h
Pseudomonas aeruginosa [38] = experiment: Selectivity index, ratio of MIC for against IMP-4 producing Pseudomonas aeruginosa isolate 212886 to MIC for against IMP-4 producing Pseudomonas aeruginosa isolate 212886 in presence of BPL
Escherichia coli [39] = experiment: Antibacterial activity against extended-spectrum beta-lactamase producing Escherichia coli isolate 209285 after 18 hrs in presence of BPL by CLSI broth microdilution method; conditions: isolate 209285, 18 h; procedure, shortened: as §1
Klebsiella pneumoniae [40] = experiment: Antibacterial activity against KPC-2 producing Klebsiella pneumoniae isolate 212229 after 18 hrs by CLSI broth microdilution method; conditions: isolate 212229, 18 h
Escherichia coli [41] = experiment: Selectivity index, ratio of MIC for against extended-spectrum beta-lactamase producing Escherichia coli isolate 209285 to MIC for extended-spectrum beta-lactamase producing Escherichia coli isolate 209285 in presence of BPL
Escherichia coli [42] = experiment: Antibacterial activity against extended-spectrum beta-lactamase producing Escherichia coli isolate 209285 after 18 hrs by CLSI broth microdilution method; conditions: isolate 209285, 18 h
Pseudomonas aeruginosa [43] = experiment: Antibacterial activity against IMP-4 producing Pseudomonas aeruginosa isolate 212886 after 18 hrs by CLSI broth microdilution method; conditions: isolate 212886, 18 h
Klebsiella pneumoniae [44] = experiment: Antibacterial activity against KPC-2 producing Klebsiella pneumoniae isolate 212229 after 18 hrs in presence of BPL by CLSI broth microdilution method; conditions: isolate 212229, 18 h; procedure, shortened: as §1
Pseudomonas aeruginosa [45] = experiment: Antibacterial activity against IMP-4 producing Pseudomonas aeruginosa isolate 209471 after 18 hrs in presence of BPL by CLSI broth microdilution method; conditions: isolate 209471, 18 h; procedure, shortened: as §1

SMILES: CC(C)C(O/N=C(\C(=O)NC1C(=O)N(S(=O)(=O)O)C12CCC2)c1csc(N)n1)c1cc(=O)c(O)cn1O (stereo not given)
- Selectivity Index (Klebsiella pneumoniae [1]): >8
- MIC (Escherichia coli [2]): 0.5 µg/mL
- MIC (Pseudomonas aeruginosa [3]): 32 µg/mL (≈ 57.5 µM)
- Selectivity Index (Klebsiella pneumoniae [4]): 4
- MIC (Pseudomonas aeruginosa [5]): 16 µg/mL (≈ 28.7 µM)
- MIC (Klebsiella pneumoniae [6]): > 64 µg/mL
- MIC (Klebsiella pneumoniae [7]): 8 µg/mL
- MIC (Klebsiella pneumoniae [8]): 16 µg/mL
- Selectivity Index (Klebsiella pneumoniae [9]): 2
- Selectivity Index (Klebsiella pneumoniae [10]): >4
- MIC (Escherichia coli [11]): 2 µg/mL (≈ 3.59 µM)
- MIC (Escherichia coli [12]): 1 µg/mL
- MIC (Klebsiella pneumoniae [13]): 8 µg/mL (≈ 14.4 µM)
- MIC (Pseudomonas aeruginosa [14]): 32 µg/mL (≈ 57.5 µM)
- MIC (Pseudomonas aeruginosa [15]): 16 µg/mL
- Selectivity Index (Pseudomonas aeruginosa [16]): 1
- Selectivity Index (Escherichia coli [17]): 2
- MIC (Pseudomonas aeruginosa [18]): 32 µg/mL
- MIC (Escherichia coli [19]): 0.5 µg/mL
- MIC (Klebsiella pneumoniae [20]): 8 µg/mL
- Selectivity Index (Escherichia coli [21]): 2
- MIC (Escherichia coli [22]): 2 µg/mL (≈ 3.59 µM)
- Selectivity Index (Escherichia coli [23]): 8
- MIC (Klebsiella pneumoniae [24]): 4 µg/mL
- MIC (Klebsiella pneumoniae [25]): > 64 µg/mL
- MIC (Pseudomonas aeruginosa [26]): 16 µg/mL
- Selectivity Index (Pseudomonas aeruginosa [27]): 1
- Selectivity Index (Escherichia coli [28]): 2
- Selectivity Index (Klebsiella pneumoniae [29]): >8
- MIC (Pseudomonas aeruginosa [30]): 16 µg/mL
- MIC (Klebsiella pneumoniae [31]): > 64 µg/mL
- Selectivity Index (Pseudomonas aeruginosa [32]): 1
- Selectivity Index (Pseudomonas aeruginosa [33]): 2
- MIC (Pseudomonas aeruginosa [34]): 32 µg/mL (≈ 57.5 µM)
- MIC (Escherichia coli [35]): 4 µg/mL (≈ 7.19 µM)
- MIC (Escherichia coli [36]): 1 µg/mL
- MIC (Escherichia coli [37]): 1 µg/mL (≈ 1.8 µM)
- Selectivity Index (Pseudomonas aeruginosa [38]): 1
- MIC (Escherichia coli [39]): 2 µg/mL
- MIC (Klebsiella pneumoniae [40]): 32 µg/mL (≈ 57.5 µM)
- Selectivity Index (Escherichia coli [41]): 2
- MIC (Escherichia coli [42]): 4 µg/mL (≈ 7.19 µM)
- MIC (Pseudomonas aeruginosa [43]): 16 µg/mL (≈ 28.7 µM)
- MIC (Klebsiella pneumoniae [44]): 8 µg/mL
- MIC (Pseudomonas aeruginosa [45]): 32 µg/mL
